# Measured values pooled from the literature.
# Compare with care: the assays were run in different laboratories.
# HTR2B: 5-hydroxytryptamine receptor 2B (HTR2B, Homo sapiens, UniProt P41595)
# HTR2C: 5-hydroxytryptamine receptor 2C (HTR2C, Homo sapiens, UniProt P28335)
Compound,target,assay,setting,endpoint,result
CC(C)CC(=O)OC[C@H]1O[C@@](C#N)(c2ccc3c(N)ncnn23)[C@H](O)[C@@H]1O,"Prostaglandin G/H synthase 1 (PTGS1, Homo sapiens, UniProt P23219)","enzyme activity, inhibitor",20 µM,inhibition,6%
COc1cc(C(F)(F)F)c(OC)cc1C1CCCNC1 (stereo not shown),HTR2B,"G protein activation, agonist, BRET",,Emax,84%
c1cncc([C@@H]2CCCN2)c1,HTR2B,ligand displacement,50 µM,inhibition,-2.22%
Nc1ncnc2c1ncn2[C@@H]1O[C@H](C[C@@H](N)CC[C@H](N)C(=O)O)[C@@H](O)[C@H]1O,"mRNA cap guanine-N(7) methyltransferase (RNMT, Homo sapiens, UniProt O43148)","enzyme activity, inhibitor",3.125 µM,inhibition,40.9%
CCOC(=O)Cc1c2c3c(cc(OC)c(OC)c3c3cc(OC)c(OC)cc13)CCN2C,HTR2B,"ligand displacement, radioligand",10 µM,inhibition,43%
CN1CCC[C@H]1c1cccnc1,HTR2C,ligand displacement,50 µM,inhibition,-24.7%
COc1cc2c3c(c1OC)-c1c(cccc1OC)CC3N(C)CC2 (racemic),HTR2B,"ligand displacement, radioligand",10 µM,inhibition,86%
[2H]c1c([2H])c([C@]2([2H])CCCN2C(=O)C(C)(C)Oc2ccc3cn[nH]c3c2)c([2H])c([2H])c1C([2H])([2H])[2H],"Serine/threonine-protein kinase Nek6 (NEK6, Homo sapiens, UniProt Q9HC98)","binding, competition with immobilised ligand",1 µM,remaining binding,100%
CC[C@H](C)[C@H](NC(=O)[C@H](CO)NC(=O)[C@H](Cc1ccc(O)cc1)NC(=O)[C@H](CC(=O)O)NC(=O)[C@H](CO)NC(=O)[C@@H](NC(=O)[C@H](Cc1ccccc1)NC(=O)[C@@H](NC(=O)CNC(=O)[C@H](CCC(=O)O)NC(=O)CCNC(=O)C1(c2ccc(Cl)cc2)CCOCC1)[C@@H](C)O)[C@@H](C)CC)C(=O)N[C@@H](C)C(=O)N[C@@H](CCSC)C(=O)N[C@@H](CC(=O)O)C(=O)N[C@@H](CCCCN)C(=O)N[C@H](C(=O)N[C@@H](Cc1c[nH]cn1)C(=O)N[C@@H](CCC(N)=O)C(=O)N[C@@H](CCC(N)=O)C(=O)N[C@@H](CC(=O)O)C(=O)N[C@@H](Cc1ccccc1)C(=O)N[C@H](C(=O)N[C@@H](CC(N)=O)C(=O)N[C@@H](Cc1c[nH]c2ccccc12)C(=O)N[C@@H](CC(C)C)C(=O)N[C@@H](CC(C)C)C(=O)N[C@@H](C)C(=O)N[C@@H](CCC(N)=O)C(=O)NCC(=O)N1CCC[C@H]1C(=O)N[C@@H](CO)C(=O)N[C@@H](CO)C(=O)NCC(=O)N[C@@H](C)C(=O)N1CCC[C@H]1C(=O)N1CCC[C@H]1C(=O)N1CCC[C@H]1C(=O)N[C@@H](CO)C(=O)N[C@@H](CCCCN)C(N)=O)C(C)C)[C@@H](C)CC,"Glucagon receptor (Mus musculus, UniProt Q61606)","cAMP, agonist",,Emax,< 20%
COc1cc2cc3c4c(cc(OC)c(OC)c4c2cc1OC)CCN3C,HTR2C,"ligand displacement, radioligand",10 µM,inhibition,-1%
